High-throughput results: PubChem BioAssay, several laboratories
Most compounds without a hit are left out; they make up all but 7.6% or so of the library.
M1 antagonist: antagonists of rat M1 muscarinic receptor; Muscarinic acetylcholine receptor M1 (Rattus norvegicus), P08482; CHO-M1 cells, Fluo-4 calcium, ACh EC80 antagonist mode; hits give low values; B-score at 10 µM; 3.4% of 64,000 active;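 active = calcium fluorescence response, raw or row-and-column corrected B-score, differing from the plate sample mean either way at a set confidence level, mostly lower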
HEK293 NFkB inh: inhibitors of PMA/ionomycin-induced NF-kB reporter, primary screen, antigen receptor NF-kB inhibitor project, cell-based, HEK-293 luciferase reporter, luminescence; HEK-293 NF-kB luciferase reporter; 0.21% of 62,000 active; inhibition, % at 3 µM;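 active = inhibition above the mean of all tested compounds plus 3 SD, cut at about 40% in these data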
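System: NF-kB luciferase reporter HEK-293 cells | Replication: Single test | Control set: DMSO vs reference inhibitor | Evaluation: % inhibition | Schedule: 1 h pretreatment, 16 h stimulation, 37 °C | Probe or stimulus: PMA with ionomycin | Compound dosing: One dose, 3 µM | Detection: Luciferase luminescence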
Jurkat viability: cytotoxicity toward Jurkat T cells, primary screen, cytotoxicity control, cell-based, Jurkat E6.1, 60K MLSMR library. 1.2% of 56,000 active. inhibition, % at 4 µM. Jurkat E6.1 viability, ATP luminescence, 48 h;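 active = inhibition above the mean inhibition of all tested compounds plus 3 SD, cut at about 28% in these data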
D1 mod: D1 CRE-luciferase signal change, two-sided – cell-based, HEK293 D1, dopamine EC30, D1 allosteric modulator project, primary screen; D(1A) dopamine receptor (Homo sapiens), P21728; dopamine EC30 potentiation; actives deviate in either direction; B-score at 10 µM; 5.9% of 58,000 active; AID 641, 2007;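 active = luminescence count or its row- and column-corrected plate score outside the 99.7% band of the plate's sample wells, on either side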
M1 agonist: M1 muscarinic receptor agonists, primary screen, CHO-M1 cells, Fluo-4 calcium, agonist mode. B-score at 10 µM. 3% of 64,000 active. AID 626, 2007. Fluo-4 calcium fluorescence; hits give high values. Muscarinic acetylcholine receptor M1;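 active = fluorescence rise, raw or as B-score row- and column-corrected plate score, outside the 99.7% band of its plate's samples, either direction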
DAT uptake mod: changed hDAT dopamine uptake under cocaine IC80, either direction, primary screen, cocaine antagonist project, cell-based, LLC-PK1 hDAT, [14C]-dopamine uptake, MLSMR. Sodium-dependent dopamine transporter (Homo sapiens), Q01959. LLC-PK1 hDAT cells, [14C]-dopamine uptake with cocaine IC80; actives deviate in either direction. B-score at 10 µM. 1.3% of 110,000 active;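 active = Z score or B-score, a plate-position-corrected score, falls beyond the plate's 99.7% confidence bounds, in either direction; inactive = both scores lie inside the 99.7% bounds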
Target sequence (Q01959 whole entry, looked up): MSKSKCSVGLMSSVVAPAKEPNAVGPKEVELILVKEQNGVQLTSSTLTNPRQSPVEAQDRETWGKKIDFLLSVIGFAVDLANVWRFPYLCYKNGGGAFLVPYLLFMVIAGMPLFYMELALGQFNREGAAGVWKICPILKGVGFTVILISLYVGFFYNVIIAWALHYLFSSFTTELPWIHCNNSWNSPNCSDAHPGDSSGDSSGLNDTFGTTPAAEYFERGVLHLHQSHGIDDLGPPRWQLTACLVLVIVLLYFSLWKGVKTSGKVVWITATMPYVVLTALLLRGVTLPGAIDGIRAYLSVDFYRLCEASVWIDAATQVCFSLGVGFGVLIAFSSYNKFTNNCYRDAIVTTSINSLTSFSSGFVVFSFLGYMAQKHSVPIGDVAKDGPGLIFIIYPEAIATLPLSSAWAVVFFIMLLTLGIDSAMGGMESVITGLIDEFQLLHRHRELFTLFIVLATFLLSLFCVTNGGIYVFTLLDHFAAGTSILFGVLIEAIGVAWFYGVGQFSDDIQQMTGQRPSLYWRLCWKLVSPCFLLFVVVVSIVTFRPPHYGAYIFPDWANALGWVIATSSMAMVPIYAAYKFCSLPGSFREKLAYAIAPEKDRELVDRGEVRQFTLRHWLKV
M1 antag conf: rat M1 muscarinic receptor antagonists, confirmation, CHO cells, Fluo-4 calcium, duplicate. AID 677, 2007. 43% of 1,700 active. shares compounds with M1 antagonist. ACh EC80 antagonism; hits give low values. calcium response (max-min fluorescence) at 10 µM;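 active = calcium response below the same-plate mean of wells given acetylcholine alone at its 80%-effect dose, minus 3 SD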
mGluR4 antag: human mGluR4 response to M1 antagonist hits, M1 allosteric modulator project, cell-based, antagonist mode, secondary assay 1. shares compounds with M1 antagonist. CHO-mGluR4 calcium flux, Fluo-4 fluorescence, glutamate EC80; hits give low values. fluorescence response (max-min) at 10 µM. 0.9% of 1,700 active. AID 678, 2007;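 active = fluorescence response below the plate's average for near-maximal glutamate wells, less 3 SD of those wells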;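 note: raw unnormalized fluorescence span taken in the window right after glutamate addition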
Hits are given with their value; - = inactive; . = no result shown.

SMILES	M1 antagonist	HEK293 NFkB inh	Jurkat viability	D1 mod	M1 agonist	DAT uptake mod	M1 antag conf	mGluR4 antag
c1ccc(-n2c(-c3ccncc3)nnc2-c2ccco2)cc1	-	-	-	-	-	-	.	.
C=CCOc1ccc2c(c1)c(S(=O)(=O)c1ccc(C)cc1)cn2COC	-	-	-	.	-	-	.	.
CCCOC(=O)C1=C(C)NC2=C(C(=O)CCC2)C1c1ccc(N(C)C)cc1 (stereo not drawn)	-8.2	-	-	.	-	-	248	-
COc1ccc(CCn2nnnc2C(c2ccc(Cl)cc2)N2CCN(C)CC2)cc1OC (stereo not drawn)	-3.1	-	-	-	-	-	-	-
COCCN(C(=O)COc1ccccc1)c1nnc(-c2cccnc2)s1	-2.75	-	-	-	-	-	-	-
CCOc1ccc(C(C)=O)cc1N1C(=O)C2C3C=CC(O3)C2C1=O (stereo not drawn)	.	-	-	.	.	-	.	.
COCCn1c(=S)[nH]c2cc(C(=O)N3CCc4ccccc43)ccc2c1=O	-	-	.	-	-	-	.	.
CCOC(=O)c1c(N)c(C#N)c2n1CCCC2	.	.	.	.	.	-	.	.
Cn1cnnc1SCc1ccc(C(=O)n2ncc(C#N)c2N)cc1	-3.6	-	-	-	-	-	-	-
C=CCN1CC(c2nc3ccccc3n2CCOc2ccccc2)CC1=O (stereo not drawn)	-	-	-	-	-	-	.	.
O=C(Cc1cccs1)Nc1ccccc1C(=O)O	-	-	-	-	-	-	.	.
CCC(C)Sc1nc2c(cnn2-c2ccc(C)cc2)c(=O)[nH]1 (stereo not drawn)	-	-	-	.	-	-	.	.
O=C(Nc1cccc(S(=O)(=O)C(F)F)c1)c1ccc(Cl)c(S(=O)(=O)N2CCOCC2)c1	-2.24	-	-	-	-	-	-	104
COC(=O)C1=C(C)NC(=O)NC1c1cn(-c2ccccc2)nc1-c1cccs1 (stereo not drawn)	-2.7	-	.	-	-	-	-	-
O=C(Cc1ccccc1)NC(NNc1ccccc1)(C(F)(F)F)C(F)(F)F	.	.	.	.	.	-	.	.
Cc1cc(N2CCCN(C)CC2)nc2cc(Cl)ccc12	-3.7	-	-	.	-	-	378	-
Cn1c(-c2ccc(F)cc2)cnc1NCc1ccc(C#N)cc1	-3.4	-	-	-	-	-	-	-
CSC1=NCCN1C(=O)c1c(F)cccc1F	-3.1	-	-	-	-	-	-	-
COC(=O)c1ccc(NC(=O)CCN2CCCCC2)cc1	-1.3	-	-	-	-	-	553	-
Cc1ccc(CC2S/C(=N/c3ccccn3)NC2=O)cc1 (stereo not drawn)	.	.	.	.	.	-	.	.
Cc1cc(=O)[nH]c(=S)n1-c1ccccc1	-1.2	-	-	-	-	-	-	-
CC12CN3CC(C)(CN(C1)C3c1ccc(Br)cc1O)C2 (stereo not drawn)	-	.	.	.	-	-	.	.
Cc1ccc(Cn2c(CCNc3nc(-c4ccc(C)cc4)cs3)nc3cc(C(=O)NCCCO)ccc32)cc1	.	.	.	.	.	-	.	.
CCCCCCC1C(C#N)=C(N)OC2=C1C(=O)CCC2 (stereo not drawn)	-2.3	-	-	-	-	-	434	-
COc1ccccc1CNc1ccc(N2CCCCC2)cc1	-4.4	-	-	-	-	-	318	-
SMILES	M1 antagonist	HEK293 NFkB inh	Jurkat viability	D1 mod	M1 agonist	DAT uptake mod	M1 antag conf	mGluR4 antag
Cc1noc(C)c1C(=O)N1CCN(C(=O)c2sc3cc(Cl)ccc3c2Cl)CC1	-3.99	-	-	-	-	-	-	-
Cc1cc(Nc2ccccc2)n(C(=O)c2ccc(Cl)cc2)n1	.	.	.	.	.	-	.	.
CCOC(=O)C1CCN(S(=O)(=O)c2cccc(-c3cn4ccccc4n3)c2)CC1	-3.07	-	-	-	-	-	-	-
CCOc1cc(-n2nc(C)c(C#N)c2N)nc(SC)n1	.	.	.	.	.	-	.	.
Cn1ccnc1-c1nc2ccccc2[nH]c1=O	-	-	.	-	-	-	.	.
Cn1c(-c2ccc3c(c2)OCO3)cnc1NCc1ccc(Cl)cc1	-6.63	-	-	-4.31	-	-	358	-
Cc1ccc(OCc2nc(C#N)c(NCc3ccco3)o2)cc1	-	-	.	-	-	-	.	.
CN(C)C(CNc1nnnn1-c1ccccc1)c1ccco1 (stereo not drawn)	-0.79	-	-	-	-	-	-	-
COc1ccccc1Cc1noc(COc2cccc(C)c2C)n1	-2.7	-	-	.	-	-	-	-
O=C(NCCN1CCCC1)c1ccc2c(c1)N(Cc1ccc(F)cc1)C(=O)c1ccccc1S2=O (stereo not drawn)	-1.1	-	-	.	-	-	-	-
COc1ccc(OC)c(N/C=C2/CCCCC2=O)c1	-	-	-	-	-	-	.	.
COc1ccc2c(c1)Sc1ccccc1N2CCN(C)C	-8.57	-	-	-	-	-	114	-
Cc1ccc(-c2nn(CC(=O)NCCN3CCOCC3)c(=O)c3ccccc23)cc1	-2.5	-	-	-	-	-	-	-
CCOC(=O)c1ccc(Oc2c(C)oc3c(CN4CCN(C)CC4)c(O)ccc3c2=O)cc1	-4.39	-	-	.	-	-	405	-
COc1ccc(-c2nnn(CC(=O)OC3CCCCC3)n2)cc1OC	-	-	-	-	-	-	.	.
CCC1CCCCN1C1Sc2ccc(C(=O)OC)cc2NC1=O (stereo not drawn)	-	-	.	-	-	-	.	.
CCOC(=O)CSC1=C(C#N)C(c2sccc2C)C(C(C)=O)=C(C)N1 (stereo not drawn)	.	.	.	.	.	-	.	.
COC(=O)c1cc2ccccn2c2c(C(=O)OC)c(C(=O)OC)cc1-2	.	.	.	.	.	-	.	.
O=C(C1CCC1)N1CCc2cc(S(=O)(=O)NC3CCCC3)ccc21	-15	-	-	-	-	-	-	-
CCNC(=O)c1ccccc1NC(=O)c1cccc(S(=O)(=O)N2CCC(C)CC2)c1	-	-	-	-	-	-	.	.
CC(=O)Nc1cc2c(=O)n(Cc3ccccc3)c(C)nc2cc1N1CCOCC1	-	-	-	-	-	-	.	.
Cc1cc(NC(=O)CN2CCN(Cc3ccccc3)CC2)nc2c1c(=O)oc1ccccc12	-2.41	-	-	-	-	.	-	-
COCCOC(=O)C1=C(C)NC2=C(C(=O)CCC2)C1c1ccc2c(c1)OCO2 (stereo not drawn)	-	-	-	-	-	-	.	.
